Bioassay records deposited in PubChem BioAssay by The Scripps Research Institute Molecular Screening Center.
Sampled rows, rich in hits. Any-hit rate of the full collection: about 4.5%.
TAAR1 antag – human TAAR1 antagonism | Q96RJ0 | CHO RD-HGA16 TAAR1, Fluo-8 calcium fluorescence, antagonist | inhibition, % at 3 µM | hit rate 1.5% among 360,000;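 active = inhibition above a per-plate cutoff, the mean inhibition of test compounds on that plate plus 3 SD, cut at about 49% in these data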
Target sequence (Q96RJ0 whole entry, looked up): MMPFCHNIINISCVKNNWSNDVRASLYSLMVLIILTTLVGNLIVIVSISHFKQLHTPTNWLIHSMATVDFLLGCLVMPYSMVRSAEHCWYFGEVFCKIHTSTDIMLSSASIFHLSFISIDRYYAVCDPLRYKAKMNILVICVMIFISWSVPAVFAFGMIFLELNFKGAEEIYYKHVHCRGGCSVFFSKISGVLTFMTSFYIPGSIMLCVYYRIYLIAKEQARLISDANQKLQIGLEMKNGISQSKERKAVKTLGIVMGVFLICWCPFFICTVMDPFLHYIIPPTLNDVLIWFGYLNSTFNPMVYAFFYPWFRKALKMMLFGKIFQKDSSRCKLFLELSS
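Assay system: RD-HGA16 CHO cells with stable hTAAR1 and Gα16 / Reagent: EC80 β-phenethylamine stimulus / Doses: 3 µM, single point / Timing: dye loading 75 min at 37 °C, then 30 min room temperature / Measured by: Fluo-8 intracellular calcium dye fluorescence, real-time kinetic reads / Controls: vehicle wells and EC80 agonist wells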
OX1R antag-1 – blocks the human orexin 1 receptor; O43613; CHO/OX1R cells, Fluo-8 calcium fluorescence, orexin A; inhibition, % at 5 µM; hit rate 0.43% among 330,000;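 active = inhibition above its plate's threshold, mean inhibition of all tested compounds on the plate plus 3 SD, cut at about 37% in these data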
OX1R antag-2 – antagonists of human orexin 1 receptor (OX1R) | AID 485270 | inhibition, % at 6.6 µM | OX1R-expressing cells, FRET antagonist read-out | O43613 | hit rate 1.8% among 330,000; in the data active = inhibition mostly above about 38%, no sharp cut-off; inactive = mostly below about 40%
GPR7 antag – antagonists of human GPR7 (neuropeptides B/W receptor 1); P48145; GPR7-expressing cells, fluorescence antagonist assay; inhibition, % at 4.4 µM; hit rate 1.1% among 290,000; AID 1861; in the data active = inhibition above about 16%, passing the limit was not always enough;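 also: cells stimulated with the agonist NPW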
Target sequence (P48145 whole entry, looked up): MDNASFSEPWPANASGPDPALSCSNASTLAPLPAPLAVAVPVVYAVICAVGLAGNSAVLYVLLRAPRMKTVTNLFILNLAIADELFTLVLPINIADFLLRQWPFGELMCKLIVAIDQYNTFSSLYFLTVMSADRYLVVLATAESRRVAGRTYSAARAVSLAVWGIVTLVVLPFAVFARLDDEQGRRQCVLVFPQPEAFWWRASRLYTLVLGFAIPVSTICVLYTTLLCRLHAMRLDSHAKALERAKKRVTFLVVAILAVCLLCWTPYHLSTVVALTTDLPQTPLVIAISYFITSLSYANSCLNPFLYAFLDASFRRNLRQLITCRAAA
TAAR1 agonist – human TAAR1 agonism; Q96RJ0; CHO RD-HGA16 TAAR1, Fluo-8 calcium fluorescence; vehicle wells 0%, saturating PEA agonist 100%; activation, % at 3 µM; hit rate 0.99% among 360,000;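 active = activation above the mean activation of all test compounds in the run plus 3 SD, cut at about 38% in these data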
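test system = CHO RD-HGA16 cells carrying human TAAR1 plus Gα16 | schedule = 17-24 h seeding, 75 min 37 °C dye, 30 min RT | compound dosing = 3 µM single concentration | control set = DMSO and PEA EC100 | replicates = n 1 | signal = Fluo-8 fluorescence, 5 s baseline then 140 s kinetic read | measure = percent activation vs PEA EC100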
CHO parental Ca – counter-screen for OX1R antagonists: effect in parental CHO cells | parental CHO-K1, ATP-induced calcium, Fluo-8 fluorescence | inhibition, % at 5.6 µM | hit rate 0.63% among 330,000;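 active = inhibition above that plate's mean sample inhibition plus 3 SD, cut at about 26% in these data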
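Material – parental CHO cells · Reagent – ATP stimulus · Compound – single nominal dose of 5.6 µM per compound · Detection – Fluo-8 fluorescence · Read-out basis – percent inhibition of calcium signal · Controls – ATP-challenged DMSO wells low, unchallenged DMSO wells high · Repeats – no replicates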
TAAR1 nonsel count – nonselective antagonist in TAAR1 antagonist counter-screen | shares compounds with TAAR1 antag | counterscreen cell line, calcium fluorescence, antagonist mode | inhibition, % at 3 µM | hit rate 77% among 2,400 | AID 651780; in the data active = inhibition above about 22%;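 also: CHO-Ga16 host cells stimulated with ATP at an EC80 level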
TAAR1 antag conf – confirmation of human TAAR1 antagonists. shares compounds with TAAR1 antag. TAAR1-expressing cells, fluorescence antagonist read-out. inhibition, % at 3 µM. hit rate 40% among 2,400; in the data active = inhibition above about 49%;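 also: CHO-Ga16 host cells challenged with agonist PEA near its EC80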
Ga16 nonsel ag – nonselective Ga16 agonist in TAAR1 antagonist counter-screen; shares compounds with TAAR1 antag; Ga16-expressing cells, calcium fluorescence, agonist counterscreen; activation, % at 3 µM; hit rate 18% among 2,400; in the data active = activation above about 12%
TAAR1 ag counter – counter-screen for human TAAR1 antagonists: TAAR1 agonists | activation, % at 3 µM | shares compounds with TAAR1 antag | hTAAR1 cell line, fluorescence activation, agonist mode | hit rate 2% among 2,400; in the data active = activation above about 37%;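 also: CHO cells stably expressing TAAR1 with calcium dye readout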
Numbers stand for hits; i = inactive; nt = no result shown.

SMILES	TAAR1 antag	OX1R antag-1	OX1R antag-2	GPR7 antag	TAAR1 agonist	CHO parental Ca	TAAR1 nonsel count	TAAR1 antag conf	Ga16 nonsel ag	TAAR1 ag counter
CCCCCC(=O)N1C[C@H](n2cc(COC(=O)c3ccccc3)nn2)[C@@H](O)C[C@@H]1c1ccc(OC)cc1	i	nt	nt	nt	i	nt	nt	nt	nt	nt
CCC(C)NC(=O)C1CCN(S(=O)(=O)N2CCC3(CC2)OCCO3)CC1 (stereo not drawn)	i	i	i	i	i	i	nt	nt	nt	nt
Cc1cc(C)nc(NC(=NCCc2c[nH]c3ccccc23)NC(=O)Nc2ccccc2)n1	64	i	i	i	i	i	30	54	i	i
COc1ccc(C(=O)/C=C/c2ccccc2)c(OC)c1	i	i	i	i	i	i	nt	nt	nt	nt
COc1cc(NC(=S)NCCCN2CCOCC2)c(OC)cc1NC(=O)c1ccco1	i	i	i	i	i	i	nt	nt	nt	nt
O=C(C1CCCN(c2ncnc3c2nc2n3CCCCC2)C1)N1CCN(c2ccccc2)CC1 (stereo not drawn)	51.6	i	i	i	i	i	23.3	i	i	i
CC[C@@H]1C/C=C\Cc2ccccc2[C@H](C(=O)C[C@H](O)CC(C)=O)OC1=O	i	i	i	nt	i	i	nt	nt	nt	nt
O=S(=O)(NC1CCCCCCC1)c1ccc(F)cc1	i	i	i	nt	i	i	nt	nt	nt	nt
Cc1ccc(NC(=O)CC2S/C(=N/c3nccs3)N(C)C2=O)cc1C (stereo not drawn)	55	i	i	i	i	i	31	50	i	i
CC(=O)c1cccc(NC(=O)CSc2ccc(-c3ccc4c(c3)OCO4)nn2)c1	54	i	i	i	i	i	27	i	i	i
COc1cccc(CN(C)C(=O)c2cc(-c3cccs3)nc3ccccc23)c1	76.1	i	i	i	i	i	35.3	58.3	i	i
COc1ccc(N(C)S(=O)(=O)c2cccc(C(=O)OCC(=O)Nc3cc(C)ccc3OC)c2)cc1	84	nt	nt	nt	i	nt	34	51	12	i
C/C=C(/C)C(=O)O[C@@H]1c2c(ccc3ccc(=O)oc23)O[C@@H]1C(C)(C)OC(=O)/C(C)=C\C	59.5	i	i	i	i	i	i	i	i	i
CC(C)(C)c1nnc(N/N=C/c2ccccc2)n(N)c1=O	59	i	i	i	i	i	30	52	i	i
Cc1ccc(S(=O)(=O)Nc2ccc(=O)n(Cc3ccc(Cl)c(Cl)c3)c2)cc1	i	i	i	i	i	i	nt	nt	nt	nt
Fc1ccc2nc(-c3ccc(CN4CCC(c5nc6ccccc6[nH]5)CC4)cc3)c(-c3ccccc3)nc2c1	53.7	nt	nt	nt	i	nt	47.1	54.9	21.3	i
CC(=O)Nc1ccc(Sc2ncccc2C(=O)Nc2cc(Cl)cc(Cl)c2)cn1	i	i	i	i	i	i	nt	nt	nt	nt
Cc1csc(SCCn2c(N3CCN(c4ccccc4)CC3)nc3c2c(=O)[nH]c(=O)n3C)n1	54	i	i	i	i	i	i	i	i	i
C#CC1(N2CCCCC2)CCCCC1	i	nt	nt	nt	i	nt	nt	nt	nt	nt
COc1ccc(-c2ccc3c(n2)CCCN3S(=O)(=O)c2cccs2)cc1	81	nt	nt	nt	i	nt	42	64	i	i
Cc1ccc(S(=O)(=O)N(C)[C@H]2C[C@H]3c4[nH]c5cccc(-c6ccccc6)c5c4CCN3C(=O)[C@H]2[C@H](C)O)cc1	i	nt	nt	nt	i	nt	nt	nt	nt	nt
O=C(O)c1cccc(-c2ccc(/C=N/NC(=O)c3cccnc3)o2)c1	i	i	i	i	i	i	nt	nt	nt	nt
CC(=O)CCc1ccc(OCC(=O)Nc2cccc(S(=O)(=O)N(C)c3ccccc3)c2)cc1	74	nt	nt	nt	i	nt	35	52	i	i
CCN=C1SC(C(=O)Nc2ccc(OCC)cc2)CC(=O)N1CC (stereo not drawn)	i	i	i	i	i	i	nt	nt	nt	nt
COC(=O)c1cccc(S(=O)(=O)N(Cc2ccco2)Cc2cc3ccc(OC)cc3[nH]c2=O)c1	56.6	i	40.2	i	i	i	33.5	57.2	i	i
SMILES	TAAR1 antag	OX1R antag-1	OX1R antag-2	GPR7 antag	TAAR1 agonist	CHO parental Ca	TAAR1 nonsel count	TAAR1 antag conf	Ga16 nonsel ag	TAAR1 ag counter
COc1ccc(NC(=O)CCNS(=O)(=O)c2cccc3nsnc23)cc1	i	i	i	i	i	i	nt	nt	nt	nt
CCC1CN(C(=O)N2CCC(C(=O)NCCc3ccc(OC)cc3OC)CC2)c2ccccc2O1 (stereo not drawn)	56	i	i	i	i	i	35	54	i	i
COC(=O)c1nccnc1N	102.7	nt	nt	nt	i	nt	i	i	i	i
NC(N)=NS(=O)(=O)c1ccc(NC(=S)NC(=O)c2ccccc2)cc1	i	i	i	i	i	i	nt	nt	nt	nt
O=C(/C=C/c1ccc(OCCCF)cc1)NCc1cccc(Cl)c1	i	i	i	i	i	i	nt	nt	nt	nt
CC(C)COC(=O)N(C)C[C@@H]1OCc2cnnn2CCCC(=O)N([C@@H](C)CO)C[C@H]1C	i	nt	nt	nt	i	nt	nt	nt	nt	nt
COCCN(Cc1ccccc1)C(=O)c1cc(-c2ccc(OC)c(OC)c2)nc2ccccc12	62.2	i	i	i	i	i	26.1	i	i	i
COc1ccc(N(C)S(=O)(=O)c2cccc(C(=O)Nc3nc(C)c(C(C)=O)s3)c2)cc1	62	i	i	nt	i	i	38	57	15	i
O=C(CCSc1nnc(-c2ccco2)o1)Nc1ccccc1	i	i	i	i	i	i	nt	nt	nt	nt
COc1ccc(N2CCN(C(=O)c3cc4c(s3)-c3ccccc3S(=O)(=O)C4)CC2)cc1	52.3	i	i	i	i	i	30.1	i	i	i
C=C(C)COc1ccc(-c2n[nH]c(C)c2Oc2ccccc2OC)c(O)c1	51.5	i	i	i	i	i	i	i	i	i
COc1ccc(C2=NOC(Cn3nc(C(=O)NCc4cccc(Br)c4)cc3-c3ccccc3)C2)cc1 (stereo not drawn)	57	i	i	nt	i	i	30	i	i	i
O=C(c1ccc(F)cc1)C1CCN(C(=S)Nc2ccc(F)cc2)CC1	i	i	i	i	i	i	nt	nt	nt	nt
CCC(Sc1nc2ccsc2c(=O)n1Cc1ccc(C(=O)O)cc1)C(=O)Nc1cc(Cl)ccc1C (stereo not drawn)	i	nt	nt	nt	i	nt	nt	nt	nt	nt
O=C(NCc1ccc2c(c1)OCO2)C1CCC(CNS(=O)(=O)c2ccc(Cl)cc2)CC1 (stereo not drawn)	49	i	i	i	i	i	i	i	i	i
